# Measured values published in ChEMBL document CHEMBL5724801, “EUbOPEN Chemogenomics Library - Multiplex” (2024).
# Values joined by “and” are separate entries in the source; they are usually repeats but may differ in a detail not shown here. Equal values may be shown once.
# System: Fibroblast
# Assay: Multiplex assay against human fibroblast
# Type: toxicity, cell-based
# Method in brief: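 Hoechst33342, BioTracker Green Microtubule Cytoskeleton Dye, MitoTracker Red and Annexin V Alexa Fluor 680 were added to live cells at seeding, and imaging on a CQ1 microscope at 37°C and 5% CO2 followed compound addition. Gating by CellPathfinder machine learning separated cells into Hoechst high-intensity objects or normal cells, then normal cells into healthy, pyknosed or fragmented nuclei, then pyknosed cells into mitotic or apoptotic. Per cents of healthy-nucleus cells are reported for the tubulin, mitochondrial-mass and membrane-permeability phenotypes.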
# [1] = 12 h, 1 µM, compound concentration 1 uM
# [2] = 12 h, 10 µM, compound concentration 10 uM
# [3] = 24 h, 1 µM, compound concentration 1 uM
# [4] = 24 h, 10 µM, compound concentration 10 uM
# [5] = 48 h, 1 µM, compound concentration 1 uM
# [6] = 48 h, 10 µM, compound concentration 10 uM
smiles,measurement,setting,value
Cc1cc(NC(=O)NCCN2CCC(O)(Cc3ccccc3)CC2)c2ccccc2n1 [PALOSURAN],Population Apoptotic (%),[1],37% and 40%
same,Population Fragmented Nuclei (%),[1],10% and 26%
same,Population Healthy Nuclei (%),[1],77% and 44%
same,Population Hoechst High Intensity Objects (%),[1],2% and 9%
same,Population Membrane Permeable-Phenotype (%),[1],3% and 1%
same,Population Mitotic Cells (%),[1],62% and 59%
same,Population Normal (%),[1],97% and 90%
same,Population Pyknosed Nuclei (%),[1],12% and 28%
same,Population Tubulin-Different-Phenotype (%),[1],19% and 46%
same,Total Cell Count,[1],133 and 143
same,Population Apoptotic (%),[2],40% and 41%
same,Population Fragmented Nuclei (%),[2],14% and 28%
same,Population Healthy Nuclei (%),[2],69% and 49%
same,Population Hoechst High Intensity Objects (%),[2],1% and 6%
same,Population Membrane Permeable-Phenotype (%),[2],0% and 3%
same,Population Mitochondria Different-Phenotype (%),[2],13% and 3%
same,Population Mitotic Cells (%),[2],59% and 58%
same,Population Normal (%),[2],98% and 93%
same,Population Pyknosed Nuclei (%),[2],15% and 22%
same,Population Tubulin-Different-Phenotype (%),[2],37% and 51%
same,Total Cell Count,[2],178 and 113
same,Population Apoptotic (%),[3],53% and 40%
same,Population Fragmented Nuclei (%),[3],15% and 27%
same,Population Healthy Nuclei (%),[3],73% and 50%
same,Population Hoechst High Intensity Objects (%),[3],2% and 6%
same,Population Mitochondria Different-Phenotype (%),[3],0% and 21%
same,Population Mitotic Cells (%),[3],46% and 60%
same,Population Normal (%),[3],97% and 93%
same,Population Pyknosed Nuclei (%),[3],10% and 22%
same,Total Cell Count,[3],129 and 119
same,Population Apoptotic (%),[4],42% and 60%
same,Population Fragmented Nuclei (%),[4],14% and 30%
same,Population Healthy Nuclei (%),[4],77% and 47%
same,Population Hoechst High Intensity Objects (%),[4],1% and 3%
same,Population Membrane Permeable-Phenotype (%),[4],0% and 3%
same,Population Mitochondria Different-Phenotype (%),[4],8% and 1%
same,Population Mitotic Cells (%),[4],57% and 40%
same,Population Normal (%),[4],98% and 96%
same,Population Pyknosed Nuclei (%),[4],8% and 22%
same,Population Tubulin-Different-Phenotype (%),[4],37% and 48%
same,Total Cell Count,[4],178 and 117
same,Population Apoptotic (%),[5],50% and 61%
same,Population Fragmented Nuclei (%),[5],16% and 42%
same,Population Healthy Nuclei (%),[5],72% and 44%
same,Population Hoechst High Intensity Objects (%),[5],3% and 7%
same,Population Membrane Permeable-Phenotype (%),[5],0% and 14%
same,Population Mitotic Cells (%),[5],50% and 38%
same,Population Normal (%),[5],96% and 92%
same,Population Pyknosed Nuclei (%),[5],11% and 13%
same,Total Cell Count,[5],126 and 149
same,Population Apoptotic (%),[6],55% and 61%
same,Population Fragmented Nuclei (%),[6],19% and 38%
same,Population Healthy Nuclei (%),[6],69% and 44%
same,Population Hoechst High Intensity Objects (%),[6],5% and 2%
same,Population Membrane Permeable-Phenotype (%),[6],0% and 2%
same,Population Mitochondria Different-Phenotype (%),[6],10% and 6%
same,Population Mitotic Cells (%),[6],44% and 38%
same,Population Normal (%),[6],94% and 97%
same,Population Pyknosed Nuclei (%),[6],10% and 16%
same,Population Tubulin-Different-Phenotype (%),[6],36% and 61%
same,Total Cell Count,[6],186 and 112
C[C@H](NC(=O)c1c(C(F)F)nn(C)c1Oc1cccc(C(F)(F)F)c1)c1ccc(C(=O)O)cc1 [PALUPIPRANT],Population Apoptotic (%),[1],26% and 24%
same,Population Fragmented Nuclei (%),[1],29% and 23%
same,Population Healthy Nuclei (%),[1],57% and 52%
same,Population Hoechst High Intensity Objects (%),[1],5% and 6%
same,Population Membrane Permeable-Phenotype (%),[1],0% and 11%
same,Population Mitochondria Different-Phenotype (%),[1],4% and 6%
same,Population Mitotic Cells (%),[1],73% and 75%
same,Population Normal (%),[1],94% and 93%
same,Population Pyknosed Nuclei (%),[1],12% and 23%
same,Population Tubulin-Different-Phenotype (%),[1],23% and 55%
same,Total Cell Count,[1],187 and 148
same,Population Apoptotic (%),[2],45% and 35%
same,Population Healthy Nuclei (%),[2],70% and 35%
same,Population Mitochondria Different-Phenotype (%),[2],6% and 13%
same,Population Mitotic Cells (%),[2],55% and 64%
same,Population Normal (%),[2],97% and 85%
same,Population Pyknosed Nuclei (%),[2],16% and 22%
same,Population Tubulin-Different-Phenotype (%),[2],45% and 60%
same,Total Cell Count,[2],126 and 149
same,Population Apoptotic (%),[3],40% and 42%
same,Population Fragmented Nuclei (%),[3],32% and 26%
same,Population Healthy Nuclei (%),[3],58% and 53%
same,Population Hoechst High Intensity Objects (%),[3],5% and 7%
same,Population Membrane Permeable-Phenotype (%),[3],1% and 8%
same,Population Mitochondria Different-Phenotype (%),[3],4% and 5%
same,Population Mitotic Cells (%),[3],60% and 57%
same,Population Normal (%),[3],94% and 92%
same,Population Pyknosed Nuclei (%),[3],8% and 20%
same,Total Cell Count,[3],178 and 141
same,Population Apoptotic (%),[4],60% and 38%
same,Population Fragmented Nuclei (%),[4],18% and 40%
same,Population Healthy Nuclei (%),[4],62% and 42%
same,Population Hoechst High Intensity Objects (%),[4],5% and 10%
same,Population Mitochondria Different-Phenotype (%),[4],7% and 3%
same,Population Mitotic Cells (%),[4],39% and 61%
same,Population Normal (%),[4],94% and 89%
same,Population Pyknosed Nuclei (%),[4],18% and 17%
same,Population Tubulin-Different-Phenotype (%),[4],35% and 51%
same,Total Cell Count,[4],131 and 138
same,Population Apoptotic (%),[5],53%
same,Population Fragmented Nuclei (%),[5],34% and 30%
same,Population Healthy Nuclei (%),[5],57% and 50%
same,Population Hoechst High Intensity Objects (%),[5],11% and 3%
same,Population Membrane Permeable-Phenotype (%),[5],0% and 4%
same,Population Mitochondria Different-Phenotype (%),[5],4%
same,Population Mitotic Cells (%),[5],46%
same,Population Normal (%),[5],88% and 96%
same,Population Pyknosed Nuclei (%),[5],7% and 19%
same,Population Tubulin-Different-Phenotype (%),[5],29% and 53%
same,Total Cell Count,[5],184 and 147
same,Population Apoptotic (%),[6],73% and 60%
same,Population Fragmented Nuclei (%),[6],20% and 45%
same,Population Healthy Nuclei (%),[6],60% and 45%
same,Population Hoechst High Intensity Objects (%),[6],4% and 13%
same,Population Membrane Permeable-Phenotype (%),[6],1% and 10%
same,Population Mitochondria Different-Phenotype (%),[6],8% and 6%
same,Population Mitotic Cells (%),[6],26% and 40%
same,Population Normal (%),[6],95% and 86%
same,Population Pyknosed Nuclei (%),[6],18% and 9%
same,Population Tubulin-Different-Phenotype (%),[6],46% and 50%
same,Total Cell Count,[6],130 and 122
O=C(NCC(=O)N1CC[C@H](N[C@H]2CC[C@@](O)(c3ccc(-c4ncccn4)cn3)CC2)C1)c1cccc(C(F)(F)F)c1 [PF-4136309],Population Apoptotic (%),[1],53% and 22%
same,Population Fragmented Nuclei (%),[1],13% and 25%
same,Population Healthy Nuclei (%),[1],63% and 52%
same,Population Hoechst High Intensity Objects (%),[1],2% and 5%
same,Population Mitochondria Different-Phenotype (%),[1],4% and 7%
same,Population Mitotic Cells (%),[1],46% and 77%
same,Population Normal (%),[1],97% and 94%
same,Population Pyknosed Nuclei (%),[1],23% and 21%
same,Population Tubulin-Different-Phenotype (%),[1],28% and 60%
same,Total Cell Count,[1],142 and 152
same,Population Apoptotic (%),[2],60% and 25%
same,Population Fragmented Nuclei (%),[2],18% and 24%
same,Population Healthy Nuclei (%),[2],69% and 52%
same,Population Hoechst High Intensity Objects (%),[2],2% and 5%
same,Population Membrane Permeable-Phenotype (%),[2],0% and 4%
same,Population Mitochondria Different-Phenotype (%),[2],11% and 6%
same,Population Mitotic Cells (%),[2],40% and 75%
same,Population Normal (%),[2],97% and 94%
same,Population Pyknosed Nuclei (%),[2],12% and 23%
same,Population Tubulin-Different-Phenotype (%),[2],46% and 44%
same,Total Cell Count,[2],210 and 128
same,Population Apoptotic (%),[3],61% and 45%
same,Population Fragmented Nuclei (%),[3],14% and 33%
same,Population Healthy Nuclei (%),[3],60% and 52%
same,Population Hoechst High Intensity Objects (%),[3],2% and 4%
same,Population Mitochondria Different-Phenotype (%),[3],4% and 1%
same,Population Mitotic Cells (%),[3],38% and 55%
same,Population Normal (%),[3],97% and 95%
same,Population Pyknosed Nuclei (%),[3],25% and 14%
same,Population Tubulin-Different-Phenotype (%),[3],32% and 52%
same,Total Cell Count,[3],139 and 148
same,Population Apoptotic (%),[4],36% and 30%
same,Population Fragmented Nuclei (%),[4],15% and 29%
same,Population Healthy Nuclei (%),[4],72% and 48%
same,Population Hoechst High Intensity Objects (%),[4],3% and 2%
same,Population Membrane Permeable-Phenotype (%),[4],0% and 6%
same,Population Mitochondria Different-Phenotype (%),[4],10% and 4%
same,Population Mitotic Cells (%),[4],63% and 70%
same,Population Normal (%),[4],96% and 97%
same,Population Pyknosed Nuclei (%),[4],11% and 22%
same,Population Tubulin-Different-Phenotype (%),[4],34% and 52%
same,Total Cell Count,[4],203 and 139
same,Population Apoptotic (%),[5],58% and 50%
same,Population Fragmented Nuclei (%),[5],26% and 36%
same,Population Healthy Nuclei (%),[5],49%
same,Population Hoechst High Intensity Objects (%),[5],2% and 4%
same,Population Membrane Permeable-Phenotype (%),[5],2% and 7%
same,Population Mitochondria Different-Phenotype (%),[5],2% and 4%
same,Population Mitotic Cells (%),[5],41% and 50%
same,Population Normal (%),[5],97% and 95%
same,Population Pyknosed Nuclei (%),[5],24% and 13%
same,Population Tubulin-Different-Phenotype (%),[5],27% and 46%
same,Total Cell Count,[5],149 and 137
same,Population Apoptotic (%),[6],47% and 63%
same,Population Fragmented Nuclei (%),[6],18% and 31%
same,Population Healthy Nuclei (%),[6],72% and 52%
same,Population Hoechst High Intensity Objects (%),[6],6%
same,Population Membrane Permeable-Phenotype (%),[6],0% and 6%
same,Population Mitochondria Different-Phenotype (%),[6],15% and 6%
same,Population Mitotic Cells (%),[6],52% and 36%
same,Population Normal (%),[6],93%
same,Population Pyknosed Nuclei (%),[6],9% and 15%
same,Population Tubulin-Different-Phenotype (%),[6],47% and 54%
same,Total Cell Count,[6],195 and 129
